ChEMBL document CHEMBL1142559, “ent-halimane diterpenes and a guaiane sesquiterpene from Cladogynos orientalis” (J Nat Prod, 2005)

What was measured:
NCI-H187 = assay: Cytotoxicity against human NCI-H187 cells after 72 hrs by SRB assay; assay type: functional, cell-based; details: NCI-H187, 72 h
Summary of the method: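 Small cell lung cancer NCI-H187 cells exposed at 37 °C for 72 h, then sulforhodamine B added for read-out; IC50 given in µg/mL; ellipticine as reference substance.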

[1] = test system: Mycobacterium tuberculosis; assay: Antitubercular activity against Mycobacterium tuberculosis H37Ra; assay type: functional
Summary of the method: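 Microplate alamar blue assay with M. tuberculosis H37Ra as test organism; MIC recorded in µg/mL; isoniazid and kanamycin sulfate served as reference drugs.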

With C[C@@H]1CCC2=C(CCC[C@]2(C)C(=O)O)[C@@]1(C)CCc1ccoc1 the IC50 (NCI-H187) was less than 5 µg/mL and the MIC [1] was less than 12.5 µg/mL.
COC(=O)[C@@]1(C)CC(=O)C=C2[C@@]3(C)C=C(c4ccoc4)O[C@]21CC[C@H]3C gave an IC50 (NCI-H187) of less than 5 µg/mL and an MIC [1] of less than 12.5 µg/mL.
For C[C@@H]1CCC2=C(C[C@H]3C[C@]2(C)C(=O)O3)[C@@]1(C)CC(=O)c1ccoc1, the IC50 (NCI-H187) was less than 5 µg/mL and the MIC [1] was less than 12.5 µg/mL.
Work on C[C@@H]1CCC2=C(C[C@H]3C[C@]2(C)C(=O)O3)[C@@]1(C)CCc1ccoc1 yielded an IC50 (NCI-H187) of less than 5 µg/mL and an MIC [1] of less than 12.5 µg/mL.
